# Experimental data published in paper PMC7613134 (Nature, 2021).
# Key:
# [1] = test system: human AML patient derived xenografts (PDX); assay: Human AML patient derived xenograft; type: in vivo, mouse
# [2] = molecular target: METTL3/METTL14 heterodimer (Homo sapiens, UniProt Q86U44); assay: Surface plasmon resonance; type: binding; details: 50 µM SAM in running buffer
# primary murine AML cells = assay: Colony forming; type: cell-based, mouse; details: 1 μM
# Outline: (§1)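 Lineage-negative cells from wild-type mice or primary murine AML cells, 10,000 per well, were plated in triplicate wells of M3434 methylcellulose with 1 μM test compound. Colonies were counted after 7 days. Another 10,000 cells were then re-seeded and re-counted weekly through the 3rd replating.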
# [3] = Pharmacokinetic analysis in mice; type: in vivo, mouse; details: single intra-peritoneal dose of 50 mg/kg, over 24h
# [4] = test system: MOLM-13 and primary murine AML cells; assay: Flow cytometry of differentiation, cell cycle and apoptosis in AML cells; type: cell-based
# Outline: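 Human and/or mouse AML cells were exposed to DMSO or test compound and analysed at the indicated timepoints on an LSRFortessa. Myeloid differentiation was read by anti-mouse CD11b PE/Cy5 or anti-human CD11b PE staining. Apoptosis was read by Annexin V staining. Cell cycle was read by BrdU incorporation with FITC or APC BrdU flow kits.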
# [5] = test system: SP1 and BRD4 protein levels, MOLM-13 cells; assay: Western blot of METTL3 biomarkers in MOLM-13; type: cell-based, human; details: MOLM-13, 72 hours
# Outline: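 MOLM-13 cells were exposed to DMSO or indicated concentrations of test compound for 72 h. Pellets were lysed in 50 mM Tris-HCl pH 8, 450 mM NaCl, 0.1% NP-40 and 1 mM EDTA, with 1 mM DTT and protease/phosphatase inhibitors. Immunoblots were probed with anti-SP1, N- and C-terminal anti-BRD4, and actin or GAPDH antibodies.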
# [6] = test system: normal human cord blood CD34+ cells; assay: Colony-forming efficiency of cord blood CD34+ cells; type: cell-based; details: 1, 5 or 10 µM
# Outline: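 Human cord-blood CD34+ cells were plated in StemMACS HSC-CFU semi-solid medium with the test compound at the indicated concentrations or DMSO. Colonies were counted by microscopy 12–14 days after plating.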
# [7] = test system: primary murine MLL-AF9/Flt3^Itd/+ AML; assay: Primary murine MLL-AF9/Flt3Itd/+ AML in vivo model; parameters: species or system mouse
# [8] = test system: m6A on poly-A+-enriched RNA, MOLM-13 cells; assay: RNA nucleoside quantification by mass spectrometry in MOLM-13; type: cell-based, human; details: MOLM-13, 24 hours
# [9] = test system: non-leukaemic haemopoietic cell line HPC7; type: cell-based
# normal haematopoiesis = assay: Toxicity on normal haematopoiesis in vivo; parameters: species or system mouse; details: 50 mg/kg daily for 14 days
# [10] = test system: normal haematopoietic stem and progenitor cells (HSPCs); assay: Colony forming; type: cell-based, mouse; details: 1 μM, WT Lin- cells
# Outline: as §1
# [11] = test system: m6A peaks on poly-A+-enriched RNA, MOLM-13 cells; assay: m6A-meRIP-seq and meRIP-qPCR in MOLM-13 cells; type: cell-based, human
# METTL16 = molecular target: T1, METTL16 (Homo sapiens, UniProt Q86W50); assay: RNA methyltransferase RFMS activity assay; type: biochemical; details: dose-range, top concentration 120 μM
# T1 sequence (Q86W50 1-562): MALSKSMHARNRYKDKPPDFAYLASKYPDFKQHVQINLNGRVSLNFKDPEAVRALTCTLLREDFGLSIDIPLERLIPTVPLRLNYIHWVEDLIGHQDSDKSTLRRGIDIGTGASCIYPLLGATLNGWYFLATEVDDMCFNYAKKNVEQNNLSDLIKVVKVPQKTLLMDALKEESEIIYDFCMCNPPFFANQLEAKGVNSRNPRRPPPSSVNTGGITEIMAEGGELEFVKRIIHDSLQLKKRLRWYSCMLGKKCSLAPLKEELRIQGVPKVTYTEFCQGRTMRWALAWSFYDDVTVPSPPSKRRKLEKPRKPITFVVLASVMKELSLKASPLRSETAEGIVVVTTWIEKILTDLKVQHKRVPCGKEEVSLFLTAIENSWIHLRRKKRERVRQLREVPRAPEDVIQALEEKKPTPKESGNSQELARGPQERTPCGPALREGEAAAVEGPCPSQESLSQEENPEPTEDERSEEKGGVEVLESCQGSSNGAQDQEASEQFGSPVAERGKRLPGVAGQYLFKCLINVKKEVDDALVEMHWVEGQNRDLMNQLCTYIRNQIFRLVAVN
# [12] = test system: panel of human AML cell lines; assay: Proliferation assay, AML cell line panel; type: cell-based; details: 0.04-50 μM, read on day 6
# MOLM-13 cells = assay: Polysome fractionation and RT-qPCR in MOLM-13 cells; type: cell-based, human
# Outline: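 MOLM-13 cells (5 × 10^7) were exposed to DMSO or 1 μM test compound for 72 h, then to 0.1 mg/ml cycloheximide for 5 min at 37 °C. Lysates were fractionated on a sucrose gradient. RNA from each fraction, or total RNA (RNeasy), was quantified by RT-qPCR in triplicate, normalised to GAPDH, using the standard-curve or comparative CT method.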
# panel of 468 kinases = assay: KINOMEscan kinase binding panel; details: 10 µM; inhibition = less than 50% control activity
# METTL3/14 = details: read-out: Km of SAM for METTL3/14; cited from earlier work
# [13] = MOLM-13 and primary murine AML cells
# [14] = murine or patient-derived AML cells from treated primary transplants
# Chain of METTL3/METTL14 heterodimer (Q86U44 whole entry): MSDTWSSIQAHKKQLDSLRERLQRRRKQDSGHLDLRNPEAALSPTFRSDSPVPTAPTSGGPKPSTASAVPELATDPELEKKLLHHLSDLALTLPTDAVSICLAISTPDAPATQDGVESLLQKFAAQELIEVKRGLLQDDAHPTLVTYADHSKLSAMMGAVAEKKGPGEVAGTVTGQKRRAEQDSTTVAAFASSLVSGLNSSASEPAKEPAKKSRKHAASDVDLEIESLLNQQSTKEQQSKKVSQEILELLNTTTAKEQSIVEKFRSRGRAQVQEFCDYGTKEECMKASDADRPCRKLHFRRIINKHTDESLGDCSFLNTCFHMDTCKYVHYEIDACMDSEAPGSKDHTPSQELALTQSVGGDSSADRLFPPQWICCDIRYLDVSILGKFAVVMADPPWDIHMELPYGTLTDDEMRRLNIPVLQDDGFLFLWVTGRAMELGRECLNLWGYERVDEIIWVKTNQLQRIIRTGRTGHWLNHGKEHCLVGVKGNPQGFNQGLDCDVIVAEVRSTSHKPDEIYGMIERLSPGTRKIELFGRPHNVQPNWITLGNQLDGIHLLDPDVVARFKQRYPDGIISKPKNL
# Chain of METTL3/METTL14 heterodimer (Q9HCE5 whole entry partner): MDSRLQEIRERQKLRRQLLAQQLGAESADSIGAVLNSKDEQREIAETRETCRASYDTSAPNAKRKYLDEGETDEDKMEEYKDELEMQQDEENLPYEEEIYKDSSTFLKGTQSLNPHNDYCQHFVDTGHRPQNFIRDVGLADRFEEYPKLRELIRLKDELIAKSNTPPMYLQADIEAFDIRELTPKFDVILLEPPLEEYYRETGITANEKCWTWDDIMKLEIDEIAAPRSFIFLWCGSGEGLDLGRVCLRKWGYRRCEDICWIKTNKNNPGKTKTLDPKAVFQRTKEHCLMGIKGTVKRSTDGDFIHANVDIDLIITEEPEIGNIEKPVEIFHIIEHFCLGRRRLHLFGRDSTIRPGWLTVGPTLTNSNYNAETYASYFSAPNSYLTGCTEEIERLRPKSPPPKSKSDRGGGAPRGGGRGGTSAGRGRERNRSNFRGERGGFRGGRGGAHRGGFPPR
compound,measurement,setting,value
O=C(NCc1cn2cc(CNCC3CCCCC3)ccc2n1)c1cc(=O)n2ccccc2n1 [STM2457],human CD45+ cells in bone marrow and spleen,[1]; 50 mg/kg,reduction of human CD45^+ cells in bone marrow and spleen
same,mouse lifespan in PDX,[1]; 50 mg/kg IP daily,significantly prolonged
same,toxicity and body weight in PDX mice,[1]; 50 mg/kg IP daily,no overt toxicity or effect on mouse body weight
same,engraftment and AML expansion in PDX,"[1]; 50 mg/kg IP daily, 3 PDX models",impairment of engraftment and AML expansion
same,total m6A levels on poly-A+-enriched RNA in PDX bone marrow,[1]; 30 or 50 mg/kg,significantly reduced
same,binding mode with SAM in the SPR running buffer,[2],co-factor competitive binding mode
same,clonogenic potential of primary murine AML cells,primary murine AML cells,significantly reduced
same,half-life / exposure in vivo,[3],sufficient half-life
same,apoptosis in human and mouse AML models,"[4]; Annexin V, 1 µM",induced apoptosis
same,cell cycle (BrdU),[4]; [13],cell cycle arrest
same,myeloid differentiation (CD11b/Mac1),[4]; [13],significant myeloid differentiation
same,SP1 and BRD4 protein levels,[5],dose-dependent reduction
same,colony-forming ability of normal human cord blood CD34+ cells,[6],did not affect
same,CD48+ intensity of L-GMP cells,[7]; 30 mg/kg,increased
same,engrafted AML cells in bone marrow,[7]; 30 mg/kg,reduction in the engrafted AML cells
same,spleen size,[7]; 30 mg/kg,reduction in spleen size
same,CD93+ and L-GMP leukaemia stem cell populations,"[7]; bone marrow, PDX 50 mg/kg and murine model 30 mg/kg",significantly reduced
same,AML cells in peripheral blood after re-transplantation,[7]; [14],marked decrease
same,lifespan after re-transplantation,[7]; [14],significant lifespan prolongation
same,m6A on poly-A+-enriched RNA,[8],concentration-dependent reduction
same,"other RNA modifications (m6Am, m6_2A, m7G) on poly-A+-enriched RNA",[8],No changes were detected
same,apoptosis in normal non-leukaemic haemopoietic cells,"[9]; Annexin V, 1 µM",not in normal non-leukaemic haemopoietic cells
same,differentiation and cell cycle in HPC7,"[9]; non-leukaemic HPC7, 1 µM",the same effects were not identified
same,"bone marrow HSCs and early progenitors, peripheral blood counts, body weight",normal haematopoiesis,No significant changes
same,m6A levels on poly-A+-enriched RNA of healthy bone marrow,normal haematopoiesis,significantly reduced
same,colony forming of normal haematopoietic stem and progenitor cells (HSPCs),[10],no effect
same,m6A levels in METTL3-dependent substrates including HOXA10 and MYC (meRIP-qPCR),"[11]; MOLM-13, 1 µM, 24 or 48 hours",reduced m^6A levels
same,m6A peaks reduced upon treatment,"[11]; MOLM-13, 1 μM, 48 hours, of 11,909 m6A peaks identified","4,666"
same,inhibition of METTL16,METTL16,no inhibition
same,proliferation of human AML cell line panel,[12],significant growth reduction in a concentration-dependent manner
same,polysome profile,"MOLM-13 cells; MOLM-13, 1μM, 72 hours",loss of high polysome fractions
same,overall RNA expression levels of BRD4 and SP1,"MOLM-13 cells; MOLM-13, RT-qPCR of total RNA",showed no alterations
same,inhibitory effect on kinase panel,panel of 468 kinases,no inhibitory effect
"C[S+](CC[C@H](N)C(=O)[O-])C[C@H]1O[C@@H](n2cnc3c(N)ncnc32)[C@H](O)[C@@H]1O (stereo partly shown) [SAM, S-adenosyl methionine]",Km,METTL3/14,0.1 µM
